From paper PMC9020136 (Science (New York, N.Y.), 2022)

What was measured:
Bacilus subtilis = experiment: MIC, broth-microdilution method; type: cell-based
bacterial membranes = experiment: Membrane permeabilization, influx of viability stain SYTOX Green; type: cell-based, B. subtilis; conditions: concentration twice the MIC value
Procedure, shortened: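 Live B. subtilis cells imaged over time by confocal microscopy after exposure to a lethal level of test compound. SYTOX Green was used as a viability stain, with its entry into cells read as membrane permeabilization.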

Substance: (−)-Himastatin [(−)-himastatin (1)]
- MIC (Bacilus subtilis): 1 mg/L
- time to permeabilization of bacterial membranes (bacterial membranes): ≤ 30 min
